VIM-2 inh: VIM-2 metallo-beta-lactamase inhibitors, primary screen, biochemical, epi-absorbance readout, Pseudomonas aeruginosa enzyme | purified VIM-2, nitrocefin hydrolysis, epi-absorbance fluorescence | inhibition, % at 5.6 µM | actives 0.89% (n = 290,000) | AID 1527, 2009;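 active = inhibition above the mean of all tested compounds plus 3 SD, cutoff set per screening run, cut at about 7.5% in these data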;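 note: red hydrolysis product quenches plate fluorescence so inhibitors raise well fluorescence; 0% = enzyme with DMSO and 100% = DMSO without enzyme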
PAFAH2 FP inh: PAFAH2 enzyme inhibitors, primary screen, biochemical, fluorescence polarization, human; Platelet-activating factor acetylhydrolase 2, cytoplasmic (Homo sapiens), Q99487; recombinant PAFAH2, FP-rhodamine activity probe; inhibition, % at 3.39 µM; actives 0.99% (n = 340,000);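 active = inhibition above the mean over all tested compounds plus 3 SD, cut at about 30% in these data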;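 note: inhibitors block probe labeling of enzyme so polarization drops; 0% = enzyme with DMSO and 100% = wells lacking PAFAH2 protein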
PAFAH1B3 inh: PAFAH1B3 enzyme inhibitors, primary screen, biochemical, fluorescence polarization, human; recombinant PAFAH1B3, FP-rhodamine probe; inhibition, % at 3.39 µM; actives 0.28% (n = 340,000); AID 492972, 2010;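 active = inhibition above the screen-wide average of all tested compounds plus 3 SD, cut at about 25% in these data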;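 note: 0% = enzyme with DMSO only and 100% = wells lacking PAFAH1B3 protein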
Target sequence (Q15102 whole entry, looked up): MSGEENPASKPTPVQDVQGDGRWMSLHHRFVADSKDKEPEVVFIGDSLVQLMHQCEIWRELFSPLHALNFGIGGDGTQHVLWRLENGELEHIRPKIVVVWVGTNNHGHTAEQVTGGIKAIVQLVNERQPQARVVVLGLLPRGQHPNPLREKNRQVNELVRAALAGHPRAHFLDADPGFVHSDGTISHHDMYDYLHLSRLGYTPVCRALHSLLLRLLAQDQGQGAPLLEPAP
PAFAH1B2 inh: PAFAH1B2 enzyme inhibitors, primary screen, biochemical, fluorescence polarization, human | recombinant PAFAH1B2, FP-rhodamine activity probe | inhibition, % at 3.39 µM | actives 1.2% (n = 340,000) | AID 492953, 2010;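 active = inhibition above the mean of all tested compounds plus 3 SD, cut at about 24% in these data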;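 note: 0% = enzyme with DMSO and 100% = wells lacking PAFAH1B2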
Target sequence (P68402 whole entry, looked up): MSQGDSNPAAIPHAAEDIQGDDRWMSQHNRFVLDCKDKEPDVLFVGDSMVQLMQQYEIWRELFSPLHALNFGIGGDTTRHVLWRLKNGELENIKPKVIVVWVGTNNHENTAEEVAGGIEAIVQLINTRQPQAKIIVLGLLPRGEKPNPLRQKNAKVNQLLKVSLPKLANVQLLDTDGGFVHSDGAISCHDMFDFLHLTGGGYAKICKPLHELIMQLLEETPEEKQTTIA
IMP-1 inh: IMP-1 metallo-beta-lactamase inhibitors, primary screen, biochemical, epi-absorbance readout, Pseudomonas aeruginosa enzyme; AID 1556, 2009; inhibition, % at 5.6 µM; actives 0.45% (n = 290,000); purified IMP-1, nitrocefin hydrolysis, epi-absorbance fluorescence; metallo-beta-lactamase IMP-1 (Pseudomonas aeruginosa);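 active = inhibition above the mean plus 3 SD of all compounds in the same screening run, cut at about 4.5% in these data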;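 note: 0% = IMP-1 with DMSO and 100% = DMSO wells lacking enzyme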
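Test system: recombinant IMP-1 enzyme, purified / Medium: HEPES buffer pH 7.1 with ZnSO4 and Brij 35 / Doses: single dose, 5.6 µM / Times: 25 °C, 15 min preincubation, 25 min reaction / Detection: Epi-absorbance via hydrolysed-nitrocefin quenching of white-plate fluorescence, 480/530 nm, EDTA stop / Evaluation: percent inhibition from optical density relative to buffer-blank wells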
pPAFAH FP inh: pPAFAH enzyme inhibitors, primary screen, biochemical, fluorescence polarization, human | actives 1.5% (n = 330,000) | Platelet-activating factor acetylhydrolase (Homo sapiens), Q13093 | recombinant pPAFAH, FP-rhodamine probe fluorescence polarization | inhibition, % at 3.39 µM | AID 463082, 2010;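 active = inhibition above the mean inhibition across the screen plus 3 SD, cut at about 25% in these data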;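 note: inhibitors block binding of the rhodamine activity-based probe so polarization drops; 0% = enzyme with DMSO and 100% = wells lacking pPAFAH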
PAFAH1B3 confirm: PAFAH1B3 enzyme inhibitors, confirmation, biochemical, fluorescence polarization, human; actives 30% (n = 390); recombinant PAFAH1B3, FP-Rh activity-based probe; inhibition, % at 3.39 µM; shares compounds with PAFAH1B3 inh;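 active = average inhibition over triplicate runs above the hit cutoff set in the earlier primary screen, cut at about 25% in these data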;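 note: 0% = enzyme with DMSO and 100% = wells lacking PAFAH1B3 protein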
* hit, by the source's call. Compounds with a hit are over-represented: about 3.6% of the library has one in this group of screens.

`O=C1c2ccccc2S(=O)(=O)N1CCCN1C(=O)c2ccccc2S1(=O)=O` gave PAFAH2 FP inh -2.2, PAFAH1B3 inh 29.7*, PAFAH1B2 inh 4.2 and PAFAH1B3 confirm 7.5.
Cc1c(NS(=O)(=O)c2cccc(C(=O)N3CCC(C)CC3)c2)c(=O)n(-c2ccccc2)n1C was read as PAFAH2 FP inh 4.9, PAFAH1B3 inh 7.2, PAFAH1B2 inh 6.1 and pPAFAH FP inh -2.3.
C/C(=N\NC(=S)Nc1ccc(F)cc1)C1CC1 was read as VIM-2 inh -2.0, PAFAH2 FP inh 0.8, PAFAH1B3 inh 26.5*, PAFAH1B2 inh 7.2, IMP-1 inh -3.5, pPAFAH FP inh 2.1 and PAFAH1B3 confirm 10.3.
CC(=O)N(C)C1=C(N2CCOCC2)C(=O)c2ccccc2C1=O was read as VIM-2 inh 0.0, PAFAH2 FP inh 3.3, PAFAH1B3 inh 30.6*, PAFAH1B2 inh 8.3, IMP-1 inh -1.6, pPAFAH FP inh 10.6 and PAFAH1B3 confirm 12.4.
CCc1cc(/C(Cc2csc(C)n2)=N/O)c(O)cc1O was read as VIM-2 inh -2.8, PAFAH2 FP inh 7.7, PAFAH1B3 inh 29.0*, PAFAH1B2 inh 13.0, IMP-1 inh -1.4, pPAFAH FP inh 8.3 and PAFAH1B3 confirm 22.7.
For COc1ccc(/[N+]([O-])=C/c2ccco2)cc1 the results were PAFAH2 FP inh 6.0, PAFAH1B3 inh 1.8, PAFAH1B2 inh -6.3 and pPAFAH FP inh -0.1.
COc1cc(/C=C/C(=O)OCC(=O)Nc2cc(C)on2)ccc1OCC#N was read as PAFAH2 FP inh 26.0, PAFAH1B3 inh 7.2 and PAFAH1B2 inh 9.8.
`Cc1cc2cc(CNC(=O)Nc3ccccc3)ccc2n1C` gave VIM-2 inh -0.7, PAFAH2 FP inh 3.6, PAFAH1B3 inh 30.2*, PAFAH1B2 inh 4.9, IMP-1 inh -6.5, pPAFAH FP inh 11.5 and PAFAH1B3 confirm 8.0.
O=C1C(=NO)CCc2ccccc21 was read as PAFAH2 FP inh 18.2, PAFAH1B3 inh 37.4*, PAFAH1B2 inh 11.8 and PAFAH1B3 confirm 23.3.
`CCCCn1c(N)c(N(CCC(C)C)C(=O)C2CCCC2)c(=O)[nH]c1=O` gave PAFAH2 FP inh -0.1, PAFAH1B3 inh 13.5, PAFAH1B2 inh 2.5 and pPAFAH FP inh -1.6.
COc1cccc(=O)c2c(C)oc(C)c12 was read as VIM-2 inh -3.6, PAFAH2 FP inh 6.7, PAFAH1B3 inh 4.8, PAFAH1B2 inh -2.1, IMP-1 inh -2.9 and pPAFAH FP inh -3.4.
`Cc1ccc(S(=O)(=O)Nc2ccc3c(c2)nc(CCN2CCCC2)n3C)cc1` gave VIM-2 inh -1.3, PAFAH2 FP inh 0.1, PAFAH1B3 inh -2.6, PAFAH1B2 inh 5.8, IMP-1 inh -2.2 and pPAFAH FP inh 0.0.
For C=CC(=O)N=c1sc2ccccc2n1-c1ccccc1 the results were VIM-2 inh -0.6, PAFAH2 FP inh 1.1, PAFAH1B3 inh 55.4*, PAFAH1B2 inh 9.3, IMP-1 inh -4.2, pPAFAH FP inh 7.4 and PAFAH1B3 confirm 47.3*.
For O=C1NC(Cc2ccccc2)c2nc3ccc(F)cc3c(=O)n2-c2cc(Cl)ccc21 (configuration not stated) the results were pPAFAH FP inh 3.5.
O=c1oc(-c2ccc(O)c(O)c2)cc2cc(O)cc(O)c12 was read as PAFAH2 FP inh 8.5, PAFAH1B3 inh 28.5*, PAFAH1B2 inh 2.7, pPAFAH FP inh 9.8 and PAFAH1B3 confirm 28.0*.
